ChEMBL document CHEMBL1649395, “Synthesis and antibacterial activity of novel ketolides with 11,12-sulfur contained aryl alkyl side chains” (2011)
In brackets after ≈: the same amount, converted by molar mass.

Assays:
Type in all cases: functional
Streptococcus pneumoniae [1] = assay: Antibacterial activity against erythromycin-susceptible Streptococcus pneumoniae 07H252 by broth microdilution method
Summary of the method: (§1)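 Strains were ATCC reference strains or clinical isolates from China's national antimicrobial resistance surveillance network (MOHNARIN). In vitro activity was measured by broth microdilution following NCCLS recommendations. Results are reported as minimum inhibitory concentration (MIC) in mg/L.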

Staphylococcus aureus [2] = assay: Antibacterial activity against methicillin-susceptible Staphylococcus aureus ATCC 29213 by broth microdilution method; summary of the method: as §1
Staphylococcus aureus [3] = assay: Antibacterial activity against methicillin-susceptible Staphylococcus aureus ANS46 by broth microdilution method; summary of the method: as §1
[4] = tested on: Staphylococcus epidermidis; assay: Antibacterial activity against methicillin-susceptible Staphylococcus epidermidis 07C134 by broth microdilution method
Summary of the method: (§2)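 Clinical isolates were supplied by China's Ministry of Health National Antimicrobial Resistance Investigation Net (MOHNARIN). Activity was reported as minimum inhibitory concentration (MIC), determined by broth microdilution following NCCLS recommendations.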

[5] = tested on: Staphylococcus epidermidis; assay: Antibacterial activity against methicillin-susceptible Staphylococcus epidermidis 07T202 by broth microdilution method; summary of the method: as §1
[6] = tested on: Staphylococcus epidermidis; assay: Antibacterial activity against methicillin-resistant Staphylococcus epidermidis 07R066 by broth microdilution method; summary of the method: as §2
[7] = tested on: Staphylococcus epidermidis; assay: Antibacterial activity against methicillin-resistant Staphylococcus epidermidis 07A066 by broth microdilution method; summary of the method: as §2
Streptococcus pyogenes [8] = assay: Antibacterial activity against erythromycin-susceptible Streptococcus pyogenes 07U084 by broth microdilution method; summary of the method: as §1
Streptococcus pyogenes [9] = assay: Antibacterial activity against erythromycin-susceptible Streptococcus pyogenes 07U086 by broth microdilution method; summary of the method: as §1
Streptococcus pyogenes [10] = assay: Antibacterial activity against erythromycin-resistant Streptococcus pyogenes 03-233 by broth microdilution method; summary of the method: as §2
Streptococcus pyogenes [11] = assay: Antibacterial activity against erythromycin-resistant Streptococcus pyogenes 01-533 by broth microdilution method; summary of the method: as §2
Streptococcus pneumoniae [12] = assay: Antibacterial activity against erythromycin-susceptible Streptococcus pneumoniae ATCC 49619 by broth microdilution method; summary of the method: as §1
Streptococcus pneumoniae [13] = assay: Antibacterial activity against erythromycin-resistant Streptococcus pneumoniae 07D201 by broth microdilution method; summary of the method: as §2
Streptococcus pneumoniae [14] = assay: Antibacterial activity against erythromycin-resistant Streptococcus pneumoniae 07P390 by broth microdilution method; summary of the method: as §2
Haemophilus influenzae [15] = assay: Antibacterial activity against erythromycin-susceptible Haemophilus influenzae ATCC 49247 by broth microdilution method; summary of the method: as §1
Haemophilus influenzae [16] = assay: Antibacterial activity against erythromycin-susceptible Haemophilus influenzae 07O114 by broth microdilution method; summary of the method: as §1
Haemophilus influenzae [17] = assay: Antibacterial activity against erythromycin-susceptible Haemophilus influenzae 07O339 by broth microdilution method; summary of the method: as §1
Haemophilus influenzae [18] = assay: Antibacterial activity against erythromycin-susceptible Haemophilus influenzae 07O394 by broth microdilution method; summary of the method: as §1

| Compound | MIC (Streptococcus pneumoniae [1]) [µg/mL] | MIC (Staphylococcus aureus [2]) [µg/mL] | MIC (Staphylococcus aureus [3]) [µg/mL] | MIC [4] [µg/mL] | MIC [5] [µg/mL] | MIC [6] [µg/mL] | MIC [7] [µg/mL] | MIC (Streptococcus pyogenes [8]) [µg/mL] | MIC (Streptococcus pyogenes [9]) [µg/mL] | MIC (Streptococcus pyogenes [10]) [µg/mL] | MIC (Streptococcus pyogenes [11]) [µg/mL] | MIC (Streptococcus pneumoniae [12]) [µg/mL] | MIC (Streptococcus pneumoniae [13]) [µg/mL] | MIC (Streptococcus pneumoniae [14]) [µg/mL] | MIC (Haemophilus influenzae [15]) [µg/mL] | MIC (Haemophilus influenzae [16]) [µg/mL] | MIC (Haemophilus influenzae [17]) [µg/mL] | MIC (Haemophilus influenzae [18]) [µg/mL] |
| --- | --- | --- | --- | --- | --- | --- | --- | --- | --- | --- | --- | --- | --- | --- | --- | --- | --- | --- |
| CC[C@H]1OC(=O)[C@H](C)C(=O)[C@H](C)[C@@H](O[C@@H]2O[C@H](C)C[C@H](N(C)C)[C@H]2O)[C@@](C)(OC)C[C@@H](C)C(=O)[C@H](C)[C@H]2N(CCCSc3nc(C)cc(C)n3)C(=O)O[C@]12C | 2 (≈ 2.52 µM) | 0.5 (≈ 0.63 µM) | > 32 | 0.5 (≈ 0.63 µM) | > 32 | 0.5 (≈ 0.63 µM) | 0.5 (≈ 0.63 µM) | 0.125 (≈ 0.158 µM) | 0.125 (≈ 0.158 µM) | > 32 | 2 (≈ 2.52 µM) | 0.062 (≈ 0.0782 µM) | > 32 | 1 (≈ 1.26 µM) | 4 (≈ 5.04 µM) | 8 (≈ 10.1 µM) | 4 (≈ 5.04 µM) | 8 (≈ 10.1 µM) |
| CC[C@H]1OC(=O)[C@H](C)C(=O)[C@H](C)[C@@H](O[C@@H]2O[C@H](C)C[C@H](N(C)C)[C@H]2O)[C@@](C)(OC)C[C@@H](C)C(=O)[C@H](C)[C@H]2N(CCCSc3nnnn3C)C(=O)O[C@]12C | 8 (≈ 10.4 µM) | 0.25 (≈ 0.325 µM) | > 32 | 0.25 (≈ 0.325 µM) | > 32 | > 32 | 1 (≈ 1.3 µM) | 0.062 (≈ 0.0806 µM) | 0.062 (≈ 0.0806 µM) | > 32 | 1 (≈ 1.3 µM) | 0.031 (≈ 0.0403 µM) | > 32 | 0.5 (≈ 0.65 µM) | 8 (≈ 10.4 µM) | 8 (≈ 10.4 µM) | 8 (≈ 10.4 µM) | 8 (≈ 10.4 µM) |
| CC[C@H]1OC(=O)[C@H](C)C(=O)[C@H](C)[C@@H](O[C@@H]2O[C@H](C)C[C@H](N(C)C)[C@H]2O)[C@@](C)(OC)C[C@@H](C)C(=O)[C@H](C)[C@H]2N(CCCSc3nc(-c4ccccc4)cs3)C(=O)O[C@]12C | 0.5 (≈ 0.591 µM) | 0.5 (≈ 0.591 µM) | 32 (≈ 37.8 µM) | 0.5 (≈ 0.591 µM) | 32 (≈ 37.8 µM) | 0.5 (≈ 0.591 µM) | 0.5 (≈ 0.591 µM) | 0.25 (≈ 0.295 µM) | 0.25 (≈ 0.295 µM) | 32 (≈ 37.8 µM) | 1 (≈ 1.18 µM) | 0.25 (≈ 0.295 µM) | 8 (≈ 9.45 µM) | 0.25 (≈ 0.295 µM) | 16 (≈ 18.9 µM) | 32 (≈ 37.8 µM) | 32 (≈ 37.8 µM) | 32 (≈ 37.8 µM) |
| CC[C@H]1OC(=O)[C@H](C)C(=O)[C@H](C)[C@@H](O[C@@H]2O[C@H](C)C[C@H](N(C)C)[C@H]2O)[C@@](C)(OC)C[C@@H](C)C(=O)/C(C)=C/[C@]1(C)OC(=O)NCCCSc1nc2cc([N+](=O)[O-])ccc2[nH]1 | – | 1 (≈ 1.18 µM) | > 16 | 1 (≈ 1.18 µM) | > 16 | 1 (≈ 1.18 µM) | 1 (≈ 1.18 µM) | 0.125 (≈ 0.147 µM) | 0.125 (≈ 0.147 µM) | – | – | 0.125 (≈ 0.147 µM) | – | – | 16 (≈ 18.9 µM) | 16 (≈ 18.9 µM) | > 16 | > 16 |
| CC[C@H]1OC(=O)[C@H](C)C(=O)[C@H](C)[C@@H](O[C@@H]2O[C@H](C)C[C@H](N(C)C)[C@H]2O)[C@@](C)(OC)C[C@@H](C)C(=O)[C@H](C)[C@H]2N(CCCSc3nc4ccccc4[nH]3)C(=O)O[C@]12C | – | 0.125 (≈ 0.156 µM) | > 16 | 0.062 (≈ 0.0772 µM) | > 16 | 0.062 (≈ 0.0772 µM) | 0.125 (≈ 0.156 µM) | 0.016 (≈ 0.0199 µM) | 0.016 (≈ 0.0199 µM) | – | – | 0.016 (≈ 0.0199 µM) | – | – | 4 (≈ 4.98 µM) | 2 (≈ 2.49 µM) | 2 (≈ 2.49 µM) | 2 (≈ 2.49 µM) |
| CC[C@H]1OC(=O)[C@H](C)C(=O)[C@H](C)[C@@H](O[C@@H]2O[C@H](C)C[C@H](N(C)C)[C@H]2O)[C@@](C)(OC)C[C@@H](C)C(=O)[C@H](C)[C@H]2N(CCCSc3ccccn3)C(=O)O[C@]12C | – | 0.125 (≈ 0.164 µM) | > 16 | 0.125 (≈ 0.164 µM) | > 16 | 0.125 (≈ 0.164 µM) | 0.125 (≈ 0.164 µM) | 0.016 (≈ 0.0209 µM) | 0.016 (≈ 0.0209 µM) | – | – | 0.016 (≈ 0.0209 µM) | – | – | 8 (≈ 10.5 µM) | 8 (≈ 10.5 µM) | 4 (≈ 5.24 µM) | 8 (≈ 10.5 µM) |
| CC[C@H]1OC(=O)[C@H](C)C(=O)[C@H](C)[C@@H](O[C@@H]2O[C@H](C)C[C@H](N(C)C)[C@H]2O)[C@@](C)(OC)C[C@@H](C)C(=O)[C@H](C)[C@H]2N(CCCSc3nc(-c4ccccc4)c(-c4ccccc4)o3)C(=O)O[C@]12C | – | 4 (≈ 4.41 µM) | > 16 | 4 (≈ 4.41 µM) | > 16 | 4 (≈ 4.41 µM) | 2 (≈ 2.21 µM) | 0.5 (≈ 0.552 µM) | 0.5 (≈ 0.552 µM) | – | – | 1 (≈ 1.1 µM) | – | – | > 16 | > 16 | > 16 | > 16 |
